Key:
[1] = The absolute striatal uptake of the carbon-11 labeled compound at 60 min was determined in baboon; type: ADME; conditions: papio hamadryas, 1 h
How it was run: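 PET in one young adult female baboon (Papio anubis, 12.6 kg). Anaesthesia was ketamine (10 mg/kg), then isoflurane/nitrous oxide maintenance. The same animal was used for three experiments, at least two weeks apart.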

[2] = Peak plasma radioactivity for the carbon-11 labeled compound was determined at 0.5 min after injection in baboon; (Range = 0.08-0.11); type: ADME, cell-free; conditions: papio hamadryas
[3] = Peak plasma radioactivity for the carbon-11 labeled compound was determined at 1.5 min after injection in baboon; (Range = 0.08-0.11); type: ADME, cell-free; conditions: papio hamadryas, 0.025 h
[4] = The amount of unchanged tracer in baboon plasma was determined 1 min after injection of the carbon-11 labeled compound; type: ADME, cell-free; conditions: papio hamadryas, read-out: Unchanged tracer
How it was run: (§1)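 Arterial plasma was sampled at 1, 10, 30 and 60 min after tracer injection in the baboon. Unchanged [N-11C-methyl]-4-fluorodeprenyl was measured by HPLC on a C18 Spherisorb 5 ODS column (250 × 4.6 mm). Mobile phase was methanol–0.05 N ammonium formate (70–30%) at 1 mL/min, with UV at 254 nm. Results are given as percent unchanged tracer.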

[5] = The amount of unchanged tracer in baboon plasma was determined 30 min after injection of the carbon-11 labeled compound; type: ADME, cell-free; conditions: papio hamadryas, read-out: Unchanged tracer; how it was run: as §1
[6] = The amount of unchanged tracer in baboon plasma was determined 60 min after injection of the carbon-11 labeled compound; type: ADME, cell-free; conditions: papio hamadryas, read-out: Unchanged tracer; how it was run: as §1
[7] = The amount of unchanged tracer in baboon plasma was determined 10 min after injection of the carbon-11 labeled compound; type: ADME, cell-free; conditions: papio hamadryas, read-out: Unchanged tracer; how it was run: as §1
Monoamine oxidase = target: T1, Monoamine oxidase (Homo sapiens, UniProt P21397+P27338); test: In vitro inhibitory activity against Monoamine oxidase in baboon brain was determined; type: tissue-based, Papio hamadryas; conditions: target entry is the homologue from another species
T1 sequence (P21397 whole entry): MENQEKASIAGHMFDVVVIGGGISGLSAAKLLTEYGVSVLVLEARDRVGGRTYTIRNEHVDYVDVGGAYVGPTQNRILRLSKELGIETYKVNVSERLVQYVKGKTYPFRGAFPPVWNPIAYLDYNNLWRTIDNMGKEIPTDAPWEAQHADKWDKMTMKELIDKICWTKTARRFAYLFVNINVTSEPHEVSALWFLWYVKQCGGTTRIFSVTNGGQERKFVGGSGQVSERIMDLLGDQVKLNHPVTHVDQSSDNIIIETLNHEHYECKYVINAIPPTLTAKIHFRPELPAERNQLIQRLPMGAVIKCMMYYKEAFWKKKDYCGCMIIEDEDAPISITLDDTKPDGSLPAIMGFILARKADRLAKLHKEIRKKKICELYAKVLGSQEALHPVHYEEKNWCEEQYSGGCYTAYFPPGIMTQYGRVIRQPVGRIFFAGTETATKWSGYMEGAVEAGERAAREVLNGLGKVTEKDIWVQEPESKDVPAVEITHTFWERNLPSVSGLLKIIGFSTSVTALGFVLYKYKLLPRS
T1 sequence (P27338 whole entry): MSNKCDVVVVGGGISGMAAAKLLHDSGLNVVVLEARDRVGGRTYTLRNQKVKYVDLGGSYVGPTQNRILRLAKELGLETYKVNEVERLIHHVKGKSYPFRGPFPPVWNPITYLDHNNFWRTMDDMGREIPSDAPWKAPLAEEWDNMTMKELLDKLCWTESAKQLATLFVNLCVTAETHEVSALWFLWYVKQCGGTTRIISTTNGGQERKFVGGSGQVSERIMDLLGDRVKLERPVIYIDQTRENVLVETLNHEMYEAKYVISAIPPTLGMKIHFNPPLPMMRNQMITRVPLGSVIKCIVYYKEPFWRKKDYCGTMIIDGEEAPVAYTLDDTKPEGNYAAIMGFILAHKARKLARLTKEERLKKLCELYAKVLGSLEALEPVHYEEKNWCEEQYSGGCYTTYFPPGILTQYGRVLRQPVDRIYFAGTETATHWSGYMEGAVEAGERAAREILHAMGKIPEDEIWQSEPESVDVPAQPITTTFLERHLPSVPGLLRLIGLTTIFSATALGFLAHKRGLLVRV

| Structure (SMILES) | % injected dose/cm3 [1] [%] | Peak radioactivity in blood [2] [% injected dose cm**-3] | Peak radioactivity in blood [3] [% injected dose cm**-3] | remaining at 1 min [4] [%] | remaining at 0.5 h [5] [%] | remaining at 1 h [6] [%] | remaining at 10 min [7] [%] | IC50 (Monoamine oxidase) [nM] | Uptake [1] |
| --- | --- | --- | --- | --- | --- | --- | --- | --- | --- |
| C#CCN([11CH3])[C@H](C)Cc1ccc(F)cc1 | 0.053 | 0.11 | 0.01 | 96 | 20 | 14 | 50 | – | – |
| C#CCN(C)[C@H](C)Cc1ccc(F)cc1 | – | – | – | – | – | – | – | 41.7 | – |
| C#CCN(C)[C@@H](C)Cc1ccc(F)cc1 | 0.021 | 0.11 | 0.01 | 98 | 30 | 22 | 61 | – | – |
| C#CCN(C)C(C)Cc1ccc(F)cc1 (stereo not drawn) | – | 0.11 | 0.01 | 96 | 16 | 15 | 43 | – | 0.041 % injected dose cm**-3 |
| C#CCN(C)[C@H](C)Cc1ccccc1 [SELEGILINE] | – | – | – | – | – | – | – | – | 0.057% |
